Compound activity as filed in PubChem.
Rows were chosen to be rich in hits. Some 3.4% of all compounds tested hit in one or more screens of this group.
TMEM16A inh: TMEM16A chloride channel inhibitors, primary screen, cell-based, HTS; normalized B-score (activity score, 25-100; higher = stronger inhibition) at 10 µM; AID 588511, 2011; HEK293 TMEM16A/YFP iodide influx fluorescence, ionomycin; 310,000 compounds, 1.2% hits; Anoctamin-1 (Mus musculus), Q8BHY3;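 active = ratio plate-corrected score three or more library SD toward inhibition, starting fluorescence score within five deviations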;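 note: score derived from kinetic fluorescence span divided by baseline fluorescence per well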
VIM-2 inhibitor: VIM-2 metallo-beta-lactamase inhibitors, primary screen, biochemical, epi-absorbance readout, Pseudomonas aeruginosa enzyme. 290,000 compounds, 0.89% hits. AID 1527, 2009. inhibition, % at 5.6 µM. purified VIM-2, nitrocefin hydrolysis, epi-absorbance fluorescence;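 active = inhibition above the mean of all tested compounds plus 3 SD, cutoff set per screening run, cut at about 7.5% in these data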;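 note: red hydrolysis product quenches plate fluorescence so inhibitors raise well fluorescence; 0% = enzyme with DMSO and 100% = DMSO without enzyme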
CHT allo act: CHT positive allosteric modulators, primary screen, cell-based, membrane potential dye, choline EC20; 310,000 compounds, 0.49% hits; B-score at 10 µM; CHT-expressing cells; hits give high values; LV-AA mutant CHT in HEK293 cells; High affinity choline transporter 1 (Homo sapiens), Q9GZV3;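 active = initial fluorescence not abnormally high and integrated response B-score, plate-corrected, over 3 SD above library mean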
IMP-1 inh: IMP-1 metallo-beta-lactamase inhibitors, primary screen, biochemical, epi-absorbance readout, Pseudomonas aeruginosa enzyme; 290,000 compounds, 0.45% hits; purified IMP-1, nitrocefin hydrolysis, epi-absorbance fluorescence; metallo-beta-lactamase IMP-1 (Pseudomonas aeruginosa); inhibition, % at 5.6 µM;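 active = inhibition above the mean plus 3 SD of all compounds in the same screening run, cut at about 4.5% in these data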;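 note: 0% = IMP-1 with DMSO and 100% = DMSO wells lacking enzyme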
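System: purified recombinant IMP-1 beta-lactamase. Medium: Zinc- and detergent-supplemented HEPES buffer, pH 7.1. Compound: one 5.6 µM dose […]. Schedule: 15 min preincubation plus 25 min reaction at 25 °C. Technique: Epi-absorbance fluorescence, 480 nm excitation, 530 nm emission.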
CHT block: inhibitors of human choline transporter CHT | AID 488975, 2010 | 310,000 compounds, 0.86% hits | High affinity choline transporter 1 (Homo sapiens), Q9GZV3 | CHT-expressing cells, membrane potential dye, choline response; hits give low values | B-score at 10 µM;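 active = B-score over 3 SD under the library average, and starting fluorescence ratio not unusually high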;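 note: choline stimulus applied at its EC90 after an EC20 pre-addition; B-score computed on integrated fluorescence ratio after choline addition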
TMEM16A act: TMEM16A chloride channel activators or potentiators, primary screen, cell-based, HTS; Anoctamin-1 (Mus musculus), Q8BHY3; HEK293 TMEM16A/YFP-H148Q/I152L, iodide quench fluorescence; hits give low values; B-score at 10 µM; 340,000 compounds, 0.3% hits; AID 623877, 2012;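 active = fluorescence-ratio B-score plate-corrected deviation score at least 3 library SD below zero, with starting fluorescence score within 5 deviations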;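 note: channel opened by trigger with iodide after compound preincubation; score built on the fluorescence ratio of max minus min over baseline; more negative score means more quench and so TMEM16A activation or potentiation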
* = called active by the depositor; i = inactive; · = no result given; ! = not active in a repeat.

SMILES	TMEM16A inh	VIM-2 inhibitor	CHT allo act	IMP-1 inh	CHT block	TMEM16A act
O=C1/C(=C\c2ccc(Br)cc2)SC(=S)N1NS(=O)(=O)c1ccccc1	i	-4	i	-2	i	i
O=C(CSc1nc2ccccc2c(=O)n1Cc1ccco1)c1ccccc1	i	-1	i	3	i	i
O=C(CCS(=O)(=O)c1ccccc1)Nc1nc(-c2cccs2)cs1	i	-5	i	-3	i	-7.9*
CCC(Oc1ccccc1)C(=O)Nc1ncc([N+](=O)[O-])s1 (stereo unspecified)	25*	-4	i	-4	i	i
Nc1cccc2[nH]c(C(F)(F)F)nc12	i	3	i	15*	i	i
CN1C(=O)c2cccc3c(N(C)C)ccc(c23)C1=O	i	9.8*	i	1	i	i
O=S(=O)(c1ccc(Cl)cc1)N1CCCC1c1nc(-c2ccc(Cl)cc2)no1 (stereo unspecified)	i	-5	i	-2	i	i
COc1cccc(/C(O)=C2/C(=O)C(=O)N(Cc3cccnc3)C2c2ccco2)c1 (stereo unspecified)	i	0	i	-1	i	i
OCCCn1c(-c2ccccc2)n[nH]c1=S	i	4	i	-1	i	i
CCN(CC(=O)Nc1c(F)cccc1F)C(=O)/C=C/c1ccc(S(=O)(=O)N2CCCCCC2)cc1	25*	·	i	·	i	i
Cc1cc(-c2n[nH]c(=S)n2Cc2ccccc2)cs1	i	7.9*	i	0	i	i
COc1cc(/C=C(\NC(C)=O)C(=O)N2CCCCC2)ccc1OC(C)=O	i	-1	i	-2	i	i
CCCCn1c(N)c(N(CCOC)C(=O)CSc2n[nH]c(-c3ccc(OC)cc3)n2)c(=O)[nH]c1=O	i	-1	i	-2	i	i
Oc1ccc2ccccc2c1/C=N/c1nc2c(s1)CCCC2	i	-2	i	0	i	i
Cc1ccc(/C=N/Nc2ncc(Cl)cc2Cl)s1	25*	-6	i	-4	i	i
CC=Cc1cc(OC)c2c(c1)C(C)C(c1ccc(O)c(OC)c1)O2 (stereo unspecified)	·	·	·	·	·	i
Cc1csc2nc(CSc3nc4ccccc4o3)c(Br)n12	25*	-2	i	-3	i	i
CN1CCc2c(sc(NC(=O)c3ccc(S(=O)(=O)N4CCCC4)cc3)c2C(N)=O)C1	i	3	i	-2	i	i
Cc1cccc(Nc2nc(NCc3ccco3)c3ccccc3n2)c1	25*	0	i	-3	i	i
Cn1c(-c2ccc3c(c2)OCO3)cnc1NCc1ccccc1	i	4	i	0	i	i
Cc1ccc(/C=N/NS(=O)(=O)c2ccc([N+](=O)[O-])cc2)o1	i	-2	i	-3	i	i
O=C(O)CC(NC(=O)C1CCCCC1)c1ccc(OC2CCCC2)cc1 (stereo unspecified)	i	-3	i	-2	i	i
C=CCn1c(Cc2c(C)[nH]c3ccccc23)nnc1SCC(=O)NCc1ccc(F)cc1	100*	-2	i	-1	i	i
COc1cc2c(cc1OC)/C(=C/C(=O)c1cccc([N+](=O)[O-])c1)NCC2	i	-1	i	-2	i	i
Cc1cc(C)nc(-n2nc(C)cc2NC(=O)CN2CCC(C)CC2)n1	i	9.0*	i	-1	i	i
SMILES	TMEM16A inh	VIM-2 inhibitor	CHT allo act	IMP-1 inh	CHT block	TMEM16A act
CCc1ccc(-c2cc(C)no2)cc1S(=O)(=O)N1CCC(C)CC1	25*	-1	i	-2	i	i
Clc1ccc(COc2cccc(CNCc3ccncc3)c2)cc1	100*	-2	i	-4	i	i
CSc1cccc(NC(=O)c2ccc(CN3CCc4ccccc4C3)cc2)c1	100*	-1	i	-3	i	i
Cc1noc(C)c1CSCC(=O)Oc1ccc(N(C)S(=O)(=O)c2ccc(Cl)cc2)cc1	i	·	i	·	i	i
CCc1ccc([C@@H]2CC=C(C(=O)O)[C@H](c3cccc(Cl)c3)N2S(=O)(=O)c2ccc(C)cc2)cc1	100*	·	i	·	i	i
CN(C)c1ccc(-c2sc(Nc3ccccc3)n[n+]2-c2ccc(F)cc2)cc1	i	-2	i	0	i	i
O=C(CSc1ncnc2sc3c(c12)CCCC3)c1ccccc1	i	-2	i	0	i	-5*
Clc1ccc(OCCCN2CCCCC2)c(Br)c1	i	-4	i	-3	i	-14*
O=C(Nc1cc(-c2ccccc2)sc1C(=O)O)c1cccc(F)c1	100*	0	i	2	i	i
CCOC(=O)C1(CCc2ccccc2)CCN(Cc2ccc(OC)cc2)CC1	25*	3	i	1	i	i
Cc1ccccc1S(=O)(=O)Nc1nc2ccccc2nc1NCCO	i	-1	i	-1	i	i
CCCOc1ccccc1/C=C1/C(=O)ON=C1C	i	8.2*	i	1	i	i
O=C(NCCCn1ccnc1)C(=O)NCC1OCCN1S(=O)(=O)c1ccc(Br)cc1 (stereo unspecified)	i	-1	i	7.0*	i	i
O=C(Nc1cc(S(=O)(=O)N2CCOCC2)ccc1O)c1ccc(NS(=O)(=O)c2ccc(Cl)s2)cc1	i	-4	i	-2	i	i
COc1ccc(N2CCN(CCNC(=O)Nc3ccc(C)cc3Cl)CC2)cc1	i	3	i	0	i	i
Cc1c(Cl)c(C(=O)Nc2nc3ccccc3n2CCN2CCCCC2)nn1C	i	-4	9.7*	-5	i	·
CCNc1cc2n(c(=O)n1)CCc1cc(OC)c(OC)cc1-2	i	1	i	1	i	i
O=C(Nc1cccc(C(F)(F)F)c1)c1cccnc1	i	0	i	-5	i	i
N#CC1=C(N)NC(SCc2ccc(Cl)cc2)=C(C#N)C12CCCCC2	100*	-1	i	-3	i	i
